Experimental findings from ChEMBL document CHEMBL1782040, “Exceptionally fast uptake and metabolism of cyanidin 3-glucoside by rat kidneys and liver” (J Nat Prod, 2011) are described below.

The test system of data set [1] is Nucleic Acid. Briefly: Ratio of drug uptake in urine to kidney in Wistar rat assessed as peonidin 3-glucoside level at 0.67 umol, iv after 15 mins by mass spectrometry analysis. Particulars: in vivo, 0.25 h. It counts as ADME, organism-based.
The test system of data set [2] is Kidney. Briefly: Drug uptake in Wistar rat kidney assessed as peonidin 3-glucoside level by assuming kidney mass was 2.4 gram at 0.67 umol, iv after 0.25 mins by mass spectrometry analysis. It counts as ADME, organism-based. The settings on record: in vivo, 15 s. The procedure, abridged: (§1)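 Cyanidin 3-glucoside in saline was given as one iliac-vein injection (0.67 μmol) to fasting, anaesthetized rats, which were killed at 15 s, 1, 5 or 15 min. Kidneys were homogenized, extracted in methanol, cleaned up by SPE and analysed by LC-MS/MS.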

The test system of data set [3] is Liver. Kind of data set: Drug uptake in Wistar rat liver assessed as peonidin 3-glucoside level at 0.67 umol, iv after 1 min by mass spectrometry analysis. It counts as ADME, organism-based. The settings on record: in vivo. The method, boiled down: (§2)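 Fasting, anaesthetized rats received cyanidin 3-glucoside in saline into the iliac vein (0.67 μmol) and were killed at 15 s, 1, 5 or 15 min. Liver homogenates were methanol-extracted, cleaned up by SPE and quantified by LC-MS/MS.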

Data set [4] relates to Kidney. Kind of data set: Drug uptake in Wistar rat kidney assessed as peonidin 3-glucoside level at 0.67 umol, iv after 1 min by mass spectrometry analysis. It counts as ADME, organism-based. The settings on record: in vivo, read-out: Drug uptake. The procedure, abridged: as §1
Data set [5] is described as follows: Drug uptake in Wistar rat bile assessed as peonidin 3-glucoside level by assuming plasma volume was 8.8 mL at 0.67 umol, iv after 15 mins by mass spectrometry analysis. The data set is classed as ADME, organism-based. Particulars: in vivo, 0.25 h.
Data set [6] deals with Liver. Briefly: Drug uptake in Wistar rat liver assessed as peonidin 3-glucoside level at 0.67 umol, iv after 5 mins by mass spectrometry analysis. The data set is classed as ADME, organism-based. Particulars: in vivo, read-out: Drug uptake. The method, boiled down:
as §2

Data set [7] relates to Kidney. Kind of data set: Drug uptake in Wistar rat kidney assessed as peonidin 3-glucoside level by assuming kidney mass was 2.4 gram at 0.67 umol, iv after 15 mins by mass spectrometry analysis. The data set is classed as ADME, organism-based. The settings on record: in vivo, 0.25 h. The procedure, abridged:
as §1

In data set [8] the test system is Kidney. Briefly: Drug uptake in Wistar rat kidney assessed as peonidin 3-glucoside level at 0.67 umol, iv after 0.25 mins by mass spectrometry analysis. The settings on record: in vivo, 15 s, read-out: Drug uptake. The data set is classed as ADME, organism-based. The method, boiled down:
as §1

Data set [9] in a line: Drug uptake in Wistar rat urine assessed as peonidin 3-glucoside level at 0.67 umol, iv after 15 mins by mass spectrometry analysis. The data set is classed as ADME, organism-based. Particulars: in vivo, 0.25 h, read-out: Drug uptake. The method, boiled down:
(§3)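 Fasted, anaesthetized rats received the anthocyanin in saline as a 0.67 μmol iliac-vein bolus (76 μM in plasma). They were sacrificed at 15 s, 1, 5 or 15 min, and plasma, kidneys, liver, urine and bile were collected. Anthocyanins were methanol-extracted, SPE-cleaned and quantified by MS (tandem MS for trace metabolites), then corrected for recovery measured on spiked blood, homogenates and urine. Amounts assume 8.8 mL plasma, 2.4 g kidney and 7.0 g liver, with urine and bile volumes measured.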

Data set [10] concerns Liver. Kind of data set: Drug uptake in Wistar rat liver assessed as peonidin 3-glucoside level at 0.67 umol, iv after 0.25 mins by mass spectrometry analysis. The data set is classed as ADME, organism-based. Particulars: in vivo, 15 s. The procedure, abridged: as §2
A short description of data set [11]: Drug excretion in Wistar rat bile assessed as peonidin 3-glucoside level at 0.67 umol, iv after 15 mins by mass spectrometry analysis. The data set is classed as ADME, organism-based. The settings on record: in vivo, 0.25 h. The method, boiled down:
(§4)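 Cyanidin 3-glucoside in saline was injected into the iliac vein of fasting, anaesthetized rats (0.67 μmol; 76 μM in plasma). Urine and bile were collected to 15 min, and their volumes were measured. Anthocyanin levels were measured by LC-MS and corrected for recovery from spiked standards. Amounts are given per collected volume (n = 9 urine, n = 4 bile).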

The test system of data set [12] is Liver. Briefly: Drug uptake in Wistar rat liver assessed as peonidin 3-glucoside level by assuming liver mass was 7 grams at 0.67 umol, iv after 5 mins by mass spectrometry analysis. The data set is classed as ADME, organism-based. Particulars: in vivo. The method, boiled down: as §2
Data set [13] is described as follows: Drug excretion in Wistar rat urine assessed as peonidin 3-glucoside level at 0.67 umol, iv after 15 mins by mass spectrometry analysis. The data set is classed as ADME, organism-based. The settings on record: in vivo, 0.25 h. The method, boiled down:
as §4

Data set [14] concerns Plasma. Briefly: Drug uptake in Wistar rat plasma assessed as peonidin 3-glucoside level at 0.67 umol, iv after 15 mins by mass spectrometry analysis. The data set is classed as ADME, organism-based. The settings on record: in vivo, 0.25 h. The procedure, abridged:
as §3

The subject of data set [15] is Kidney. Kind of data set: Drug uptake in Wistar rat kidney assessed as peonidin 3-glucoside level at 0.67 umol, iv after 5 mins by mass spectrometry analysis. The data set is classed as ADME, organism-based. Particulars: in vivo, read-out: Drug uptake. The method, boiled down:
as §1

For data set [16], the system named is Plasma. Kind of data set: Drug uptake in Wistar rat plasma assessed as peonidin 3-glucoside level at 0.67 umol, iv after 1 min by mass spectrometry analysis. The data set is classed as ADME, organism-based. Particulars: in vivo. The procedure, abridged: as §3
Data set [17] can be described thus: Drug uptake in Wistar rat urine assessed as peonidin 3-glucoside level by assuming plasma volume was 8.8 mL at 0.67 umol, iv after 15 mins by mass spectrometry analysis. The data set is classed as ADME, organism-based. Particulars: in vivo, 0.25 h. The method, boiled down: as §3
The test system of data set [18] is Kidney. Kind of data set: Drug uptake in Wistar rat kidney assessed as peonidin 3-glucoside level by assuming kidney mass was 2.4 gram at 0.67 umol, iv after 1 min by mass spectrometry analysis. The data set is classed as ADME, organism-based. Particulars: in vivo. The method, boiled down:
as §1

The test system of data set [19] is Liver. Briefly: Drug uptake in Wistar rat liver assessed as peonidin 3-glucoside level at 0.67 umol, iv after 15 mins by mass spectrometry analysis. The data set is classed as ADME, organism-based. Particulars: in vivo, 0.25 h. The method, boiled down: as §2
Data set [20] has as its system Nucleic Acid. Briefly: Ratio of drug uptake in bile to liver in Wistar rat assessed as peonidin 3-glucoside level at 0.67 umol, iv after 15 mins by mass spectrometry analysis. It counts as ADME, organism-based. The settings on record: in vivo, 0.25 h.
In data set [21] the test system is Liver. Kind of data set: Drug uptake in Wistar rat liver assessed as peonidin 3-glucoside level by assuming liver mass was 7 grams at 0.67 umol, iv after 0.25 mins by mass spectrometry analysis. It counts as ADME, organism-based. The settings on record: in vivo, 15 s. The method, boiled down:
as §2

The test system of data set [22] is Kidney. Briefly: Drug uptake in Wistar rat kidney assessed as peonidin 3-glucoside level by assuming kidney mass was 2.4 gram at 0.67 umol, iv after 5 mins by mass spectrometry analysis. The settings on record: in vivo. The data set is classed as ADME, organism-based. The procedure, abridged:
as §1

The subject of data set [23] is Plasma. Briefly: Drug uptake in Wistar rat plasma assessed as peonidin 3-glucoside level at 0.67 umol, iv after 0.25 mins by mass spectrometry analysis. The settings on record: in vivo, 15 s. The data set is classed as ADME, organism-based. The procedure, abridged: as §3
Data set [24] deals with Kidney. Briefly: Drug uptake in Wistar rat kidney assessed as peonidin 3-glucoside level at 0.67 umol, iv after 15 mins by mass spectrometry analysis. The data set is classed as ADME, organism-based. The settings on record: in vivo, 0.25 h, read-out: Drug uptake. The method, boiled down:
as §1

For data set [25], the system named is Liver. Kind of data set: Drug uptake in Wistar rat liver assessed as peonidin 3-glucoside level by assuming liver mass was 7 grams at 0.67 umol, iv after 1 min by mass spectrometry analysis. The data set is classed as ADME, organism-based. Particulars: in vivo. The procedure, abridged: as §2
The nature of data set [26]: Drug uptake in Wistar rat bile assessed as peonidin 3-glucoside level at 0.67 umol, iv after 15 mins by mass spectrometry analysis. The data set is classed as ADME, organism-based. Particulars: in vivo, 0.25 h, read-out: Drug uptake. The method, boiled down:
as §4

In data set [27] the test system is Liver. Briefly: Drug uptake in Wistar rat liver assessed as peonidin 3-glucoside level by assuming liver mass was 7 grams at 0.67 umol, iv after 15 mins by mass spectrometry analysis. The data set is classed as ADME, organism-based. Particulars: in vivo, 0.25 h. The procedure, abridged: as §2
The subject of data set [28] is Plasma. Briefly: Drug uptake in Wistar rat plasma assessed as petunidin 3-glucoside level at 0.67 umol, iv after 0.25 mins by tandem mass spectrometry. The data set is classed as ADME, organism-based. The settings on record: in vivo, 15 s. The procedure, abridged: as §3
Data set [29] relates to Kidney. Kind of data set: Drug uptake in Wistar rat kidney assessed as petunidin 3-glucoside level at 0.67 umol, iv after 15 mins by tandem mass spectrometry. It counts as ADME, organism-based. The settings on record: in vivo, 0.25 h, read-out: Drug uptake. The method, boiled down:
as §1

Data set [30] has as its system Kidney. Briefly: Drug uptake in Wistar rat kidney assessed as petunidin 3-glucoside level at 0.67 umol, iv after 5 mins by tandem mass spectrometry. The data set is classed as ADME, organism-based. The settings on record: in vivo, read-out: Drug uptake.
Data set [31] relates to Kidney. Briefly: Drug uptake in Wistar rat kidney assessed as petunidin 3-glucoside level by assuming kidney mass was 2.4 gram at 0.67 umol, iv after 5 mins by tandem mass spectrometry. The data set is classed as ADME, organism-based. The settings on record: in vivo. The procedure, abridged:
as §1

In data set [32] the test system is Kidney. Kind of data set: Drug uptake in Wistar rat kidney assessed as petunidin 3-glucoside level by assuming kidney mass was 2.4 gram at 0.67 umol, iv after 15 mins by tandem mass spectrometry. The data set is classed as ADME, organism-based. Particulars: in vivo, 0.25 h. The procedure, abridged: as §1
In data set [33] the test system is Plasma. Kind of data set: Drug uptake in Wistar rat plasma assessed as petunidin 3-glucoside level at 0.67 umol, iv after 1 min by tandem mass spectrometry. Particulars: in vivo. It counts as ADME, organism-based. The procedure, abridged:
as §3

Data set [34] is described as follows: Ratio of drug uptake in urine to kidney in Wistar rat assessed as petunidin 3-glucoside level at 0.67 umol, iv after 15 mins by mass spectrometry analysis. Particulars: in vivo, 0.25 h.
Data set [35] in a line: Drug excretion in Wistar rat urine assessed as petunidin 3-glucoside level at 0.67 umol, iv after 15 mins by mass spectrometry analysis. The settings on record: in vivo, 0.25 h. The data set is classed as ADME, organism-based.

On to `COc1cc(-c2[o+]c3cc(O)cc(O)c3cc2O[C@@H]2O[C@H](CO)[C@@H](O)[C@H](O)[C@H]2O)ccc1O`, for which the figures for the Ratio with Nucleic Acid [1] and in the data set on Nucleic Acid [20] were 34.5 and 86.5, respectively. For the same molecule, the Drug uptake in the data set on Kidney [2] came to 46 nmol; with Liver [3], 11.5 µM; in data set [5] it was 58.5 nmol; in the data set with Kidney [7], 49.2 nmol; in the data set on Liver [10], 5.9 µM; in the data set on Liver [12], 34.5 nmol. The Drug uptake in [17] is 98.7 nmol; in the data set with Kidney [18] it was 99.5 nmol; in the data set with Liver [19], 4.6 µM; in the data set with Liver [21], 41.1 nmol; in the data set on Kidney [22], 38.8 nmol; in the data set on Liver [25], 80.4 nmol. The Drug uptake in the data set with Liver [27] turned out to be 31.9 nmol. Further, the concentration with Kidney [4] came out at 41.5 µM; in the data set with Liver [6], 4.9 µM; in the data set on Kidney [8], 19.2 µM; in data set [9], 707 µM; in the data set with Plasma [14], 0.6 µM; in the data set on Kidney [15] it was 16.1 µM. The concentration was found to be 0.5 µM in the data set with Plasma [16], 1.2 µM in the data set with Plasma [23], 20.5 µM in the data set with Kidney [24] and 398 µM in [26]. The figures for the Activity in data set [11] and in data set [13] were 8.8% and 14.7%, respectively.

On to `COc1cc(-c2[o+]c3cc(O)cc(O)c3cc2O[C@@H]2O[C@H](CO)[C@@H](O)[C@H](O)[C@H]2O)cc(O)c1O`, for which the concentration in the data set on Plasma [28] came out at 0.002 µM; with Kidney [29], 0.966 µM; in the data set on Kidney [30], 0.879 µM; in the data set on Plasma [33], 0.002 µM. Besides, the Drug uptake with Kidney [31] is given as 2210 pmol; with Kidney [32], 2317 pmol. Besides, the Ratio in [34] was determined as 4.5. Moreover, the Activity in data set [35] was determined as 0.1%.
